# Results pooled from the literature.
# Target: Serine/threonine-protein kinase 3 (STK3, Homo sapiens, UniProt Q13188)
# One construct used (Q13188 1-491): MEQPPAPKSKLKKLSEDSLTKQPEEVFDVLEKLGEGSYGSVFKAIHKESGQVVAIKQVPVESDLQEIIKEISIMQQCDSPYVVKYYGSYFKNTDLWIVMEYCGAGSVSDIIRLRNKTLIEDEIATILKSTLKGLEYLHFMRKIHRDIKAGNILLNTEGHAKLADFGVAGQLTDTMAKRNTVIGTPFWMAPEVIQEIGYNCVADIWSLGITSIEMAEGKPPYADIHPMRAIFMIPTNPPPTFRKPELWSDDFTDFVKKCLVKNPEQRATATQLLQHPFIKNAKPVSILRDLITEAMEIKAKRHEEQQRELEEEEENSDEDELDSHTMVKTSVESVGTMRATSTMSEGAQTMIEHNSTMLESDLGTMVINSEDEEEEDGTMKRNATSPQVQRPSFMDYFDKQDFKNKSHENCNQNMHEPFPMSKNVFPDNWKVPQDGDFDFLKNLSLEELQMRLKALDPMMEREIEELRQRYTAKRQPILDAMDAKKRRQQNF
SMILES,observed,technique,concentration,remaining binding
CC1CCCN1c1nccc(-c2cnn3ncccc23)n1 (stereo not shown),binding,,1 µM,100%
C=CC(=O)N1CCC(C(=O)NCC(=O)N2CCN(c3nc(-c4cnc(N)nc4C(F)F)nc(N4CCOCC4)n3)CC2)CC1,binding,competition with immobilised ligand,1 µM,97%
CNC(=O)[C@@H]1CC[C@@H](n2c(-c3ccc4cnccc4c3)nc3ccc(C(=O)NCc4cccc(C(N)=O)c4)cc32)C1,binding,competition with immobilised ligand,1 µM,100%
C[C@H]1CCN(c2nccc(-c3cnn4ncccc34)n2)C1,binding,,1 µM,92%
COc1cnc(Nc2cccc(S(N)(=O)=O)c2)nc1N1CCN(c2ccccc2)CC1,binding,competition with immobilised ligand,1 µM,95%
COc1ncc2cc3ccccc3nc2c1C#N,cell-free assay,competition with immobilised ligand,5 µM,99%
CNC(=O)Nc1ccc2c(c1)[C@@]1(CC2)OC(=O)N(CC(=O)N(Cc2ccc(F)cc2)[C@@H](C)C(F)(F)F)C1=O,cell-free assay,competition with immobilised ligand,1 µM,97%
O=C(c1ccc(Nc2ncc(Cl)c(-c3cc4ccccc4s3)n2)cc1)N1CCC(N2CCCC2)CC1,binding,competition with immobilised ligand,1 µM,65%
COc1cc(-c2cn(C3CCc4ccccc4N(CC(F)(F)F)C3=O)nn2)ccc1-n1ccc(C)n1 (stereo not shown),cell-free assay,competition with immobilised ligand,1 µM,84%
O=C(NCC1CCOCC1)c1n[nH]cc1NC(=O)c1c(F)cccc1F,binding,competition with immobilised ligand,1 µM,89%
Cc1cnc(Nc2ccc(C(=O)N3CCC(N4CCCC4)CC3)cc2)nc1-c1cc2ccccc2s1,binding,competition with immobilised ligand,1 µM,75%
C[C@H](c1ccnc(Nc2nc3ccc(-c4cc(N(C)C)ncn4)cc3[nH]2)c1)N1CCN(C(=O)CC(F)(F)F)CC1,cell-free assay,competition with immobilised ligand,0.1 µM,93%
O=C(NCCCN1CCOCC1)c1ccc(Nc2ncc(Cl)c(-c3ccc(Cl)s3)n2)cc1,binding,competition with immobilised ligand,1 µM,12%
CC(=O)Nc1c(C(C)=O)c(=O)n(C)c2nc(-c3ccc(Cl)cc3Cl)c(-c3ccc(Cl)cc3)cc12,cell-free assay,competition with immobilised ligand,1 µM,100%
CN(C)c1nccc(-c2cnc3ncccn23)n1,binding,,1 µM,62%
CN(c1ccnc(CNc2nc(Nc3ccc4c(c3)CC(=O)N4)ncc2C(F)(F)F)n1)S(C)(=O)=O,cell-free assay,competition with immobilised ligand,1 µM,46%
COc1ccnn2ncc(-c3ccnc(N(C)C)n3)c12,binding,,1 µM,100%
c1cncc(-c2cccc(Nc3nccc(NC4CCCCC4)n3)c2)c1,binding,competition with immobilised ligand,10 µM,12%
CN([C@@H]1CCc2c(CC(=O)O)c3cc(S(C)(=O)=O)ccc3n2C1)S(=O)(=O)c1ccc(F)cc1,cell-free assay,competition with immobilised ligand,1 µM,98%
N[C@H]1CCN(c2nccc(-c3cnn4ncccc34)n2)C1,binding,,1 µM,100%
Cc1cc(NC(=O)c2cccc(S(F)(F)(F)(F)F)c2)cc(-n2ccn3nc(-c4cccnc4)cc23)c1,cell-free assay,competition with immobilised ligand,1 µM,100%
CN(c1nccc(-c2cnn3ncccc23)n1)C1CC1,binding,,1 µM,98%
